Screening results as filed in PubChem BioAssay.
Compounds with a hit are over-represented: about 1.1% of the library has one in this group of screens.
NR2E3 ag-1 – NR2E3 (human) agonism. Q9Y5X4. GST-NR2E3/biotin-RetCOR TR-FRET, 1536-well. inhibition of corepressor binding, % at 4.78 µM. hit rate 0.12% among 320,000. AID 2300;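 active means percent inhibition above the cutoff of mean plus 3 SD of all tested compounds, set per screening campaign, cut at about 20% in these data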
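system = GST-tagged NR2E3 plus biotinylated RetCOR corepressor | input = 1.35 nM GST-NR2E3 | also added = 7 nM biotin-RetCOR | schedule = 5 h incubation at 4 °C | measured by = TR-FRET with europium anti-GST and streptavidin-D2, 340 nm excitation | read-out = percent loss of FRET ratio relative to control wells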
HCV core dimer – HCV core protein dimerization inhibition | inhibition, % at 5 µM | AID 1899 | hit rate 0.33% among 300,000 | TR-FRET GST/Flag-core106 dimerization, 1536-well;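 active means inhibition above the mean of all tested compounds plus 3 SD, set per screening campaign, cut at about 45% in these data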
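Assay system: tagged HCV core106 pair (GST and Flag); medium: KF-containing HEPES buffer, pH 7.45, DTT, CHAPS, BSA; also added: Eu donor and XL665 acceptor anti-tag antibodies; dosing: 5 µM single dose; timing: compound-protein-antibody incubation 4 h at 22.5 °C; signal: TR-FRET 671 and 617 nm emission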
DAGLB inhibitor – blocks human DAGLB lipase activity; HEK293T DAGLB membrane lysate, EnzChek fluorogenic substrate; hit rate 0.059% among 340,000; inhibition, % at 5.17 µM; AID 504411; in the data active means inhibition above about 34%
Target sequence (Q8NCG7 whole entry, looked up): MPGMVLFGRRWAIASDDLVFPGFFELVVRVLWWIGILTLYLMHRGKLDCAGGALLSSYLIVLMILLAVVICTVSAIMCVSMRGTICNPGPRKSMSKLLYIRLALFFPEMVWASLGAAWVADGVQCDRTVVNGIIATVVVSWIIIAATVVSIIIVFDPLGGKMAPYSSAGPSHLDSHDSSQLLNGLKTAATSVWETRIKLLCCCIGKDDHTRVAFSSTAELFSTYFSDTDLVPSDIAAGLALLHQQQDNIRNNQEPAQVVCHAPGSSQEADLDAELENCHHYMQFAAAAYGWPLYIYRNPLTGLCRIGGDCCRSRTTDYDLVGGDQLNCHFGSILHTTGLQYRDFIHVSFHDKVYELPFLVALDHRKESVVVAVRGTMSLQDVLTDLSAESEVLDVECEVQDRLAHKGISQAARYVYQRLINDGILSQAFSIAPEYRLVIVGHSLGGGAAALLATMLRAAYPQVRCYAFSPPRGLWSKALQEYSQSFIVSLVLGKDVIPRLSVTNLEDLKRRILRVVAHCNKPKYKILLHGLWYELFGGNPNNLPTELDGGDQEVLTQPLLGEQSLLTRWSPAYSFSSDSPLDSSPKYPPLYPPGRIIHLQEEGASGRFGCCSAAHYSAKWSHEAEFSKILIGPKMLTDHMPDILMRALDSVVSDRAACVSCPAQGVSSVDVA
Vif inh – blocks HIV Vif function; HEK293T cells, Vif self-association by quenched fluorescence, imaging, 24 h; inhibition, % at 7.49 µM; hit rate 0.35% among 340,000; in the data active means inhibition above about 50%, passing the limit was not always enough; inconclusive means no clear call, values can overlap the other calls; inactive means below about 31%
NR2E3 ag-2 – human photoreceptor-specific nuclear receptor agonism; Q9Y5X4; CHO-S Gal4-NCOR/VP16-NR2E3 two-hybrid, luciferase; inhibition of corepressor binding, % at 3.98 µM; hit rate 0.35% among 360,000;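 active means inhibition above the mean of all tested compounds plus 3 SD, cut at about 70% in these data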;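 further: higher means lower luciferase signal from less NR2E3 corepressor binding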
MT1-MMP act inh – MT1-MMP (human) activation inhibition; GFP/RFP ratio change, % at 20 µM; AID 651647; hit rate 0.061% among 360,000; HT1080 RFP-PRO-GFP cells, GFP/RFP ratio fluorescence, overnight; percent of plate control window, DMSO zero; P50281;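 active means GFP/RFP ratio change of at least 30% with cell ATP level not reduced by more than half and red fluorescence within 50% of control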
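Assay system: HT1080 RFP-PRO-GFP cells. Benchmarks: DMSO vehicle wells and RFP-L50D-GFP reporter cell wells. Times: overnight cell settling, then overnight compound exposure, 37 °C, 5% CO2. Compound: 20 µM single dose, 1% DMSO. Read-out basis: GFP/RFP fluorescence ratio.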
NR2E3 ag confirm – NR2E3 agonism confirmed in two-hybrid assay; shares compounds with NR2E3 ag-2; CHO-S mammalian two-hybrid NR2E3-NCOR, luciferase luminescence; inhibition, % at 3.98 µM; hit rate 51% among 2,300; AID 624378;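 active means average inhibition above a cutoff equal to the mean inhibition of all tested compounds plus one SD, cut at about 70% in these data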
VP16 counter – counter-screen for NR2E3 agonists: GAL4-VP16 reporter inhibitors; CHO-S GAL4-VP16 luciferase reporter, luminescence; hit rate 29% among 2,300; shares compounds with NR2E3 ag-2; inhibition, % at 3.98 µM;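 active means mean inhibition above a cutoff equal to the average over all tested compounds plus one standard deviation, cut at about 70% in these data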;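 further: luciferase from a UAS reporter driven by GAL4-VP16 transactivation; higher means less reporter light so more repression of VP16 activity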
Each line names hits and unclear results; the compound was inactive in the other large screens (follow-up assays come after a bar, where shown).

c1ccc(CNc2cccnc2)cc1	none (no result: NR2E3 ag-1, HCV core dimer)
CC1=Nc2ccccc2/C1=C/c1sc(=N)n(-c2nccs2)c1O	NR2E3 ag-2 76 | NR2E3 ag confirm inactive | VP16 counter inactive
O=C(c1cc(COc2c(F)cccc2F)on1)N1CCC(c2ccncc2)CC1	none | NR2E3 ag confirm 83.4 | VP16 counter 72.9
CC1Cc2cc(S(=O)(=O)NCCc3ccccc3)ccc2N1C(=O)C1CC1 (stereo unspecified)	none | NR2E3 ag confirm 71 | VP16 counter inactive
Cc1ccc(/C=C2/SC(=S)N(CCCC(=O)Nc3ccc(O)cc3)C2=O)cc1	NR2E3 ag-2 88 (no result: NR2E3 ag-1, HCV core dimer) | NR2E3 ag confirm inactive | VP16 counter 90
CCS(=O)(=O)c1ncc(CO)n1CCc1ccccc1	none
CCCC(=O)c1ccc(N2CCN(C(=O)c3ccccc3)CC2)c(F)c1	none
Cc1sc2ncnc(NCc3ccccc3)c2c1C	none | NR2E3 ag confirm 89 | VP16 counter 71
CCCCCc1ccc(CC(=O)Nn2c(C)nc3ccccc3c2=O)cc1	none | NR2E3 ag confirm 76 | VP16 counter inactive
Nc1nc2cc3c(cc2cc1C(=O)NCc1ccc(F)cc1)OCO3	NR2E3 ag-2 88 (no result: NR2E3 ag-1, HCV core dimer, DAGLB inhibitor, Vif inh) | NR2E3 ag confirm 94 | VP16 counter 72
CC[C@H](C)C(=O)O[C@H]1C[C@@H](C)C=C2C=C[C@H](C)[C@H](CC[C@@H]3C[C@@H](O)CC(=O)O3)[C@H]21	none | NR2E3 ag confirm inactive | VP16 counter inactive
Cc1ccc2ccc3ccc(C)nc3c2n1	NR2E3 ag-2 92 | NR2E3 ag confirm inactive | VP16 counter inactive
CC[C@@]1(O)C(=O)OCc2c1cc1n(c2=O)Cc2cc3c(N)cccc3nc2-1	Vif inh inconclusive, NR2E3 ag-2 82 | NR2E3 ag confirm 88 | VP16 counter inactive
COC(=O)N/N=C/c1cc(Cl)cc(Cl)c1OCc1ccc(F)cc1	none
CC(NC(=O)c1cccc(S(=O)(=O)N2CCN(C)CC2)c1)c1ccc(Cl)cc1Cl (stereo unspecified)	none
O=C1c2cccc3cccc(c23)C(=O)N1CC1CCN(CC(O)COc2ccc3ccccc3c2)CC1 (stereo unspecified)	none | NR2E3 ag confirm inactive | VP16 counter inactive
CCCCC(CC)CO (stereo unspecified)	none (no result: NR2E3 ag-1, HCV core dimer)
COc1ccc(NC(=O)CNC(=O)C2CCCCC2)cc1OC	none (no result: NR2E3 ag-1, HCV core dimer)
CCCCc1nnc(NC(=O)CSc2nc(O)c(-c3ccccc3)c(=O)[nH]2)s1	none
Cc1ccc(CN2CC(C(=O)Nc3ncc(C)s3)CC2=O)cc1 (stereo unspecified)	NR2E3 ag-2 83 (no result: NR2E3 ag-1, HCV core dimer) | NR2E3 ag confirm 83 | VP16 counter inactive
Cc1ccccc1NC1=C/C(=N\S(=O)(=O)c2cccs2)c2ccccc2C1=O	none | NR2E3 ag confirm 100 | VP16 counter 99
Cc1cc(C)cc(NC(=O)C2CCN(S(=O)(=O)c3ccc4c(c3)NC(=O)C(C)S4)CC2)c1 (stereo unspecified)	none
CCOC(=O)c1sc(NC(=O)C2CC2)cc1C	none (no result: Vif inh)
COc1ccc(Cl)cc1NS(=O)(=O)c1cccc(C(=O)NC2CC2)c1	none (no result: NR2E3 ag-1, HCV core dimer)
O=C(C1=C(O)C(=O)N(CCN2CCOCC2)C1c1ccc(Br)cc1)c1cc2ccccc2o1 (stereo unspecified)	none
CCOc1c(Br)cc(CNc2ccc3c(c2)OCCO3)cc1OC	none | NR2E3 ag confirm inactive | VP16 counter inactive
O=C(Nc1ccc(Oc2ccccc2)cc1)c1csc([C@H]2C[C@H](O)[C@@H](CO)O2)n1	none (no result: NR2E3 ag-1, HCV core dimer, DAGLB inhibitor) | NR2E3 ag confirm 78 | VP16 counter inactive
O=C1NC(=S)S/C1=C\c1cc(Cl)ccc1Cl	NR2E3 ag-2 81 (no result: NR2E3 ag-1, HCV core dimer) | NR2E3 ag confirm 99 | VP16 counter inactive
COc1ccc(OC)c(-c2cc(C(=O)Nc3c(C)n(C)n(-c4ccccc4)c3=O)no2)c1	none (no result: MT1-MMP act inh) | NR2E3 ag confirm inactive | VP16 counter inactive
Cc1cc(Br)ccc1NC(=O)CN(C)C(=O)C1CCN(c2ncnc3sc(C)c(C)c23)CC1	none (no result: NR2E3 ag-1, HCV core dimer) | NR2E3 ag confirm inactive | VP16 counter inactive
CC(=O)N1c2ccc(S(=O)(=O)NCC3CCC(C(=O)Nc4ncccc4C)CC3)cc2CC1C (stereo unspecified)	none
COc1ccc(C(=O)O)cc1S(=O)(=O)N1CCSCC1	none (no result: NR2E3 ag-1, HCV core dimer)
COc1ccc(CCNc2nc(-c3ccncc3)cs2)cc1OC	none
COc1ccccc1N(C)S(=O)(=O)c1ccc(C(=O)NCc2ccccc2CN2CCCC2)cc1	none (no result: NR2E3 ag-1, HCV core dimer)
O=C(NCc1ccco1)c1cccc(NC(=O)c2ccccc2)c1	none | NR2E3 ag confirm inactive | VP16 counter inactive
Cc1ccc(N(CC(=O)NC(C)(C)C)C(=O)CNC(=O)c2cccs2)cc1C	none
O=S(=O)(Nc1cccc2cccnc12)c1ccccc1	NR2E3 ag-2 86 | NR2E3 ag confirm inactive | VP16 counter inactive
Cc1ccc(S(=O)(=O)Nc2nc3ccccc3nc2NCc2ccco2)cc1C	none | NR2E3 ag confirm inactive | VP16 counter inactive
S=C(NCc1ccccc1)Nc1cccc2cnccc12	none | NR2E3 ag confirm 78 | VP16 counter inactive
CC(C)c1ccc(-c2c(C#N)c(N)nc(SCC(=O)N3CCCCCC3)c2C#N)cc1	none (no result: DAGLB inhibitor, Vif inh, NR2E3 ag-2, MT1-MMP act inh)
Fc1ccc2[nH]c3c(NCc4ccccc4)ncnc3c2c1	NR2E3 ag-2 90 | NR2E3 ag confirm 97 | VP16 counter 87
Cc1ccc(S(=O)(=O)N(Cc2ccc([N+](=O)[O-])cc2)C(=O)N2CCN(C)CC2)cc1	none (no result: NR2E3 ag-1, HCV core dimer)
O=C(CCNC(=O)c1ccccc1Cl)Nc1cccc(S(=O)(=O)N2CCCC2)c1	none (no result: HCV core dimer)
Cc1noc(C)c1CSCC(=O)N1CCN(c2ccc(F)cc2)CC1	none
CN(c1ccccc1)S(=O)(=O)c1cccc(NC(=O)c2ccc(Cl)c([N+](=O)[O-])c2)c1	none (no result: NR2E3 ag-1, HCV core dimer)
COc1ccc(Oc2nc(-c3ccccn3)ncc2OC)cc1	NR2E3 ag-2 73.2 | NR2E3 ag confirm inactive | VP16 counter inactive
O=C(NCCC1=CCCCC1)c1ccc(Cl)c(S(=O)(=O)N2CCCCC2)c1	none | NR2E3 ag confirm inactive | VP16 counter inactive
N=C1SC(c2ccccc2)C(=O)N1c1ncc(Cc2ccccc2Cl)s1 (stereo unspecified)	none | NR2E3 ag confirm inactive | VP16 counter inactive
Cc1ccc(Nc2nc(N)nc(N)c2N=O)cc1Cl	none (no result: NR2E3 ag-1, HCV core dimer, DAGLB inhibitor, Vif inh)
